Assay outcomes (PubChem)
Sampled rows, rich in hits. Any-hit rate of the full collection: about 1.3%.
FN deposit inh: fibronectin deposition inhibition. AID 743247. inhibition, % at 12.6 µM. AH1F fibroblasts, Alexa488-fibronectin deposition fluorescence, overnight. 350,000 compounds, 0.086% hits;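 active = mean inhibition across replicates of 30% or more, regardless of how many single replicates reach that level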
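material = AH1F fibroblast monolayer depositing Alexa488-labelled fibronectin into matrix | amount = 10000 AH1F cells/well | buffer or medium = DMEM plus 2% serum, read in PBS | incubation = 1 h cell adhesion before compound, then overnight fibronectin incubation | detection = fluorescence at 485 nm excitation, 525 nm emission | evaluation = percent inhibition as loss of matrix-bound fibronectin fluorescence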
RAD54 inh: RAD54 (human) branch migration inhibition; 360,000 compounds, 0.14% hits; RAD54 Holliday junction branch migration, FAM/BHQ fluorescence; inhibition, % at 10.4 µM; Q92698; AID 602329;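 active = mean normalized replicate activity at least 40 and at least half of replicates scoring 40 or more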;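 note: inhibitors cause a drop in the FAM fluorescence signal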
RAD52 anneal inh: RAD52 (human) annealing inhibition. 360,000 compounds, 0.46% hits. inhibition, % at 18.7 µM. recombinant RAD52 DNA annealing, FRET fluorescence;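 active = every replicate showing at least 50% inhibition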
Target sequence (P43351 whole entry, looked up): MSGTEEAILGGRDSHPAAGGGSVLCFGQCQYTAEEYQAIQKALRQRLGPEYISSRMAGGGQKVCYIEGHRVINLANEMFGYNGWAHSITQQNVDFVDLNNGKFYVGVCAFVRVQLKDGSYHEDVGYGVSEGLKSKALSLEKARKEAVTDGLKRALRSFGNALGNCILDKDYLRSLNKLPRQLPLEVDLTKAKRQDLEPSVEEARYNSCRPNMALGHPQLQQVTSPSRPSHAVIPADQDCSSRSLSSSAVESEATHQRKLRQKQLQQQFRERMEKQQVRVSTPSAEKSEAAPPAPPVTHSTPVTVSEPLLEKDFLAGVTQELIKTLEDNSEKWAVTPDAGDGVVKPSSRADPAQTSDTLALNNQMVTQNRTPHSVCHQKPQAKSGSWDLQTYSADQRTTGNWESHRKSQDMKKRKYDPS
PAX8 reporter: inhibitors of PAX8 transcriptional activity in RMG-I cells; RMG-I TPO-luciferase reporter, SteadyGlo, 24 h; inhibition, % at 12.6 µM; 360,000 compounds, 1.2% hits; AID 652154;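 active = mean replicate inhibition at least 60% with every replicate also reaching 60%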;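 note: luciferase light reporting Pax8 driven TPO promoter activity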
A number is an active result; - = inactive; . = not tested or not shown; ! = a repeat was not active.

SMILES	FN deposit inh	RAD54 inh	RAD52 anneal inh	PAX8 reporter
CC1CCN(CCc2nc3cc(NS(=O)(=O)c4ccc(F)cc4)ccc3n2C)CC1	-	.	.	-
O=C(Cn1ncc(Cl)c(Cl)c1=O)N1CCc2ccccc21	.	.	-	66
O=S(=O)(c1ccc(F)cc1)N1C[C@H]2[C@@H](c3ccccc31)[C@H](CO)N2Cc1ccccc1Cl	-	-	-	109
COC(=O)c1ccc(/C=C2/SC(=S)N(CCCC(=O)Nc3ccccn3)C2=O)cc1	-	.	.	-
COc1cccc(-c2cc3nc(NCc4cccnc4)n(C)c(=O)c3s2)c1	-	-	-	-
O=C(Nc1ccccc1)NN(C(=O)CCl)c1ccccc1	-	-	-	99
Cc1c(NC(=S)Nc2cccc(Cl)c2)c(=O)n(-c2ccccc2)n1C	-	-	-	-
COc1cccc(-c2ccc([C@H]3[C@@H](CO)N(C(=O)c4ccccn4)[C@H]3C#N)cc2)c1	-	-	-	83
OC[C@H]1[C@H](c2ccc(C#Cc3cccnc3)cc2)[C@@H]2CN(Cc3ccccc3F)CCCCN12	.	-	-	-
Cc1ccc(S(=O)(=O)CCC(=O)c2ccc(O)cc2O)cc1	-	-	.	97
C[C@@H]1CN([C@H](C)CO)C(=O)c2cc(NS(=O)(=O)c3ccc(Cl)cc3)ccc2O[C@@H](C)CCCCO[C@@H]1CN(C)S(=O)(=O)c1ccccc1	-	-	-	-
Cc1ccc(/C=C/c2ccc(N(C)C)cc2)[n+](C)c1	-	-	-	-
O=C(NCCCN1CCOCC1)c1ccc2c(c1)N(Cc1ccccc1)C(=O)c1ccccc1S2	-	-	-	-
Cc1onc(-c2ccccc2)c1C(=O)NC(=S)NNC(=O)c1ccc(O)cc1O	-	.	.	86
O=C(CN(C1CCCCC1)S(=O)(=O)c1ccc(Br)cc1)NCc1ccncc1	.	.	-	-
CC1=NN(c2ccc(C)c(C)c2)C(=O)/C1=C\C=C\c1ccc([N+](=O)[O-])o1	-	.	-	70
CN(C[C@H]1N[C@@H](CO)[C@@H]1c1ccc(-c2cccnc2)cc1)C(=O)c1ccccc1	-	-	.	98.3
Cc1ccccc1/C=C/C(=O)c1ccc([N+](=O)[O-])o1	42	.	-	-
Cc1cccc(Nc2nc(N)nc(CCl)n2)c1	-	-	-	90
COc1cccc(C#Cc2ccc([C@@H]3[C@@H](C#N)N(C(=O)c4ccccn4)[C@@H]3CO)cc2)c1	-	-	-	-
COc1ccc(/C=N/Nc2cc(C)nc3ccccc23)cc1	-	97	91	-
Cc1cc2cc(C#N)c(NCCNC(=S)NCCCN3CCOCC3)nc2cc1C	-	.	-	-
COc1cc(/C=N/NC(N)=S)ccc1OCc1ccc(C)cc1	.	.	-	75
CN(Cc1c(C(=O)N/N=C/c2ccccc2O)nnn1-c1nonc1N)C1CCCCC1	-	-	-	70
COCC#Cc1ccc([C@@H]2[C@@H](CO)N3C(=O)CN(C(=O)C4CCC4)C[C@H]23)cc1	-	.	-	-
SMILES	FN deposit inh	RAD54 inh	RAD52 anneal inh	PAX8 reporter
CC(=O)Nc1cccc(-c2ccnc3c2CC(C)(C(=O)Nc2cccc(Oc4ccccc4)c2)O3)c1 (centres undefined)	-	-	-	64
CC(C)c1ccc(/C=C/C(=O)N2CCc3ccccc3C2)cc1	-	-	-	67.1
O=C(C1CCCCC1)N1C[C@H]2[C@@H](c3ccccc31)[C@@H](CO)N2CC1CCOCC1	.	-	-	-
c1ccc(-c2sc3ccccc3c2-c2ccc(OCCN3CCCCC3)cc2)cc1	-	-	-	-
C[C@H]1CN([C@@H](C)CO)S(=O)(=O)c2ccc(C#Cc3ccccc3F)cc2O[C@H]1CN(C)C(=O)c1ccc2c(c1)OCO2	.	-	-	90
C[C@@H]1CN([C@H](C)CO)C(=O)c2cc(NC(=O)Nc3ccc(F)cc3)ccc2O[C@@H](C)CCCCO[C@H]1CN(C)C(=O)C1CCCCC1	.	-	-	86.0
COc1ccc(-n2nc(C#N)c(Cl)cc2=O)cc1	-	.	-	105
O=C(/C=C/c1ccccc1)c1ccc2c(c1)OCCCCO2	-	-	.	-
COc1cc(C(O)C(=O)O)ccc1O (centres undefined)	-	-	-	-
COc1cccc2sc3ccc(C#CC4(O)CCCCC4)cc3c(=O)c12	-	-	.	-
C[C@@H]1CCCCO[C@H](CN(C)S(=O)(=O)c2ccccc2)[C@H](C)CN([C@H](C)CO)C(=O)c2cc(NS(=O)(=O)c3ccc(Cl)cc3)ccc2O1	-	-	-	-
COc1cccc(S(=O)(=O)N(C)C[C@@H]2Oc3cc(C4=CCCCC4)ccc3S(=O)(=O)N([C@@H](C)CO)C[C@H]2C)c1	.	-	-	77
N#C[C@@H]1[C@@H](c2ccc(-c3ccc(F)cc3)cc2)[C@@H](CO)N1S(=O)(=O)Cc1ccccc1	-	-	-	69
N=c1c2c(ncn1CCCO)Oc1c(ccc3ccccc13)C2c1ccccc1 (centres undefined)	-	.	-	-
O=C(C[C@H]1C[C@H]2c3cc(NS(=O)(=O)c4ccc(F)cc4)ccc3O[C@H]2[C@H](CO)O1)NCc1ccc(Oc2ccccc2)cc1	.	-	-	99
COc1cc(OC)c2c(-c3cccc(-c4sccc4C(C)=O)c3)cc(=O)oc2c1	-	-	-	84
C[C@@H]1CN([C@@H](C)CO)S(=O)(=O)c2ccc(-c3ccccc3)cc2O[C@H]1CN(C)S(=O)(=O)c1ccccc1F	-	-	-	63
CN(C)c1cccc(C(=O)Nc2cc(C(F)(F)F)ccc2-n2cnc3ccccc32)c1	-	.	-	81
COc1ccc(C2c3ccc4ccccc4c3Oc3ncn(CCN4CCOCC4)c(=N)c32)cc1OC (centres undefined)	30.2	.	-	-
Fc1cccc(CN2C[C@@H]3N[C@H](C2)C3c2ccc(-c3ccccc3)cc2)c1 (some centres undefined)	-	.	84!	89!
C[C@H](CO)N1C[C@H](C)[C@@H](CN(C)S(=O)(=O)c2ccccc2)OCCCC[C@H](C)Oc2ccc(NS(=O)(=O)c3ccc(Cl)cc3)cc2C1=O	-	-	-	85.7
Cc1c2ccncc2cc2c1[nH]c1ccccc12	-	-	-	-
C#Cc1ccc(C(=O)Nc2cc(C(N)=O)ccc2N2CCOCC2)cc1	.	-	.	.
